Measured values published in article PMC7127848 (Drug Design, Development and Therapy, 2020).
In brackets after ≈: the same amount, converted by molar mass. Several values for one entry are separate records, joined by “and”; a condition that tells them apart may be missing. Equal values may be shown once. Entries after “also recorded” stand apart in the source; their conditions may differ.

What was measured:
[1] = Thermodynamic solubility, shake-flask method; assay type: physicochemical; conditions: room temperature
In short: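 Shake-flask method: excess test compound shaken in solvent at room temperature for 72 h after saturation. Centrifuged (18,879 rcf, 10 min) and filtered through 0.22 μm. Dissolved compound quantified by HPLC-UV, in triplicate.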

[2] = Solution state pH stability in USP buffers; assay type: physicochemical; conditions: aqueous media pH 1-10, 37°C, up to 48 hrs
In short: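 Test compound added from DMSO to USP buffers with 0.2% v/v Tween 80: 0.2 M HCl (pH 1–2), 0.2 M acetate (pH 3–5), 0.2 M phosphate (pH 6–8), carbonate (pH 9–10). Held in a 37°C water bath. Aliquots at set times assayed by HPLC-UV for compound remaining. Degradation rate constant derived per buffer.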

Stability in plasma [3] = assay type: in vitro ADME; conditions: CD-1, mouse
In short: (§1)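 Test compound at 1 μM incubated at 37°C for up to 4 h in plasma. Sources: CD-1 mouse, SD rat (fresh, from male rats), monkey or human. Aliquots at set times quenched with acetonitrile containing clioquinol as internal standard. Centrifuged at 18,879 rcf for 5 min, and supernatant assayed by LC-MS/MS for compound remaining.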

Stability in plasma [4] = assay type: in vitro ADME; conditions: SD, rat
In short: as §1

Stability in plasma [5] = assay type: in vitro ADME; conditions: rhesus, monkey
In short: as §1

Stability in plasma [6] = assay type: in vitro ADME; conditions: human
In short: as §1

Blood-plasma partition = assay type: in vitro ADME; conditions: SD rat blood, 1 μM, 37°C, 1 hr, mean ± SEM
In short: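 Test compound spiked into fresh whole SD rat blood at 1 μM final and held 1 hr at 37°C. Plasma separated by centrifugation (15 min, 4°C, 1750 rcf). Blood and plasma assayed by LC-MS/MS. B/P taken as mean peak-area ratio in blood over plasma. Its SEM was propagated as the square root of summed squared SEM/mean terms, multiplied by B/P.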

[7] = Plasma protein binding, centrifugal ultrafiltration; assay type: in vitro ADME; conditions: Sprague-Dawley, rat, Fraction bound to plasma protein, mean ± SD
[8] = Microsome metabolic stability and predicted hepatic clearance; assay type: in vitro ADME; conditions: CD-1, mouse, liver microsomes, pH 7.4
In short: (§2)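 Liver microsomes (0.5 mg/mL) incubated with 3 µM test compound in 50 mM phosphate buffer, pH 7.4. After 3 min pre-incubation at 37°C, 5 mM NADPH started the reaction. Samples at 0, 5, 15, 30, 45 and 60 min, quenched in acetonitrile with internal standard, then LC-MS/MS. NADPH-free controls sampled at 0 and 60 min.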

[9] = as above; assay type: in vitro ADME; conditions: Sprague-Dawley (SD), rat, liver microsomes, pH 7.4
In short: as §2

[10] = as above; assay type: in vitro ADME; conditions: cynomolgus monkey, liver microsomes, pH 7.4
In short: as §2

[11] = as above; assay type: in vitro ADME; conditions: human, liver microsomes, pH 7.4
In short: as §2

CYP1A2 = biological target: T1, CYP1A2 (Homo sapiens, UniProt P05177); experiment: CYP reaction phenotyping with rhCYP; assay type: in vitro ADME
T1 sequence (P05177 1-516): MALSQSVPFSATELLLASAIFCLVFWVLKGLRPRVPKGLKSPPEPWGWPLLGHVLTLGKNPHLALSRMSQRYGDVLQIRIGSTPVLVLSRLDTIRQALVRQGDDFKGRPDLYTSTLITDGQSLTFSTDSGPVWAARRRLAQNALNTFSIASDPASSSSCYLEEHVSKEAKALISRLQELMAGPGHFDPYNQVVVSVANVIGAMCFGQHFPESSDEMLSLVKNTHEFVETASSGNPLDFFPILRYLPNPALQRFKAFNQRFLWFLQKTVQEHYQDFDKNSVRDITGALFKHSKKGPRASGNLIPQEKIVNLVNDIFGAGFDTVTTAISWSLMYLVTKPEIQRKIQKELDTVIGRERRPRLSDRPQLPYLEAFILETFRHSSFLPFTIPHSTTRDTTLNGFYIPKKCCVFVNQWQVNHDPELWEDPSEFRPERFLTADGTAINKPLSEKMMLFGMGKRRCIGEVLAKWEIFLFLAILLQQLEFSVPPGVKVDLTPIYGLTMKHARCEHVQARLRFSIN
In short: (§3)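 Recombinant human CYP (200 pmol) with 1 µM test compound in 100 mM K2HPO4/10 mM MgCl2, pH 7.4, pre-incubated. Reaction started with 1 mM NADPH. DMSO kept ≤0.1% v/v and acetonitrile ≤1% v/v. Samples at 0, 5, 15, 30 and 60 min, stopped with acetonitrile containing internal standard, then centrifuged. Negative controls lacked NADPH, used insect control cells, or both.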

CYP2D6 = CYP2D6 (Homo sapiens, UniProt P10635); experiment: CYP reaction phenotyping with rhCYP; assay type: in vitro ADME
Chain of CYP2D6 (P10635 whole entry): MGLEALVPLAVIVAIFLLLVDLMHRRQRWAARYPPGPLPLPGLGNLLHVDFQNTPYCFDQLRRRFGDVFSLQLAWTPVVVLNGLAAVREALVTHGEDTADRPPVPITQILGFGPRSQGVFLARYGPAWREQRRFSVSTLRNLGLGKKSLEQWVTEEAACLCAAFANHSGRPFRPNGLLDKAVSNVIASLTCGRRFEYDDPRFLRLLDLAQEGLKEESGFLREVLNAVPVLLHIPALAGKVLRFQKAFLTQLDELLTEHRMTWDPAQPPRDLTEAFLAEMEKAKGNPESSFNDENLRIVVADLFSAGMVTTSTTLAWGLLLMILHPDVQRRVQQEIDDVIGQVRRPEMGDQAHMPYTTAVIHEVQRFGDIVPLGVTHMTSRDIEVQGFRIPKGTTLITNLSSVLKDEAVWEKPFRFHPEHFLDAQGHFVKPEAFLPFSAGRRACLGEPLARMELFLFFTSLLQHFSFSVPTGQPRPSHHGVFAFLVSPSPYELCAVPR
In short: as §3

CYP2C8 = biological target: T2, CYP2C8 (Homo sapiens, UniProt P10632); experiment: CYP reaction phenotyping with rhCYP; assay type: in vitro ADME; conditions: rhCYP2C8
T2 sequence (P10632 1-490): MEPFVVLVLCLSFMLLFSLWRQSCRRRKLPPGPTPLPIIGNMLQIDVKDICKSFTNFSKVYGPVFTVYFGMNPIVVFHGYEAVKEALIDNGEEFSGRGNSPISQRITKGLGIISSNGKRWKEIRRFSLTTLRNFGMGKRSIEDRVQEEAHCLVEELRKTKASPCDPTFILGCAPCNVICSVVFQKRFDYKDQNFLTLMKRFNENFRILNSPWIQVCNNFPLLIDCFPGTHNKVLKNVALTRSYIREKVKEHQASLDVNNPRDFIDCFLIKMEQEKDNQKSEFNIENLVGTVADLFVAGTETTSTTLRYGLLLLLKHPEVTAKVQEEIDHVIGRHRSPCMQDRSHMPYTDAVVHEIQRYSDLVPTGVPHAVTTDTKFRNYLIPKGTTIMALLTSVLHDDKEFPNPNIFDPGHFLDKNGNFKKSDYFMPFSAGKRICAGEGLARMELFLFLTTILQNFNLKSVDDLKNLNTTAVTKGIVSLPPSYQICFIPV
In short: as §3

[12] = Pharmacokinetics and bioavailability in SD rats; assay type: in vivo; conditions: Sprague-Dawley, rat, plasma
In short: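 Male SD rats (300–350 g), cannulated under anesthesia the day before, n = 3 per group. Single dose of 2 mg/kg IV bolus, 20 mg/kg PO (fasted ≥12 h) or 10 mg/kg SC. Co-solvent formulation diluted 5-fold with saline (IV, SC) or water (PO). Blood taken 0.08–48 h, plasma by LC-MS/MS. Non-compartmental analysis; F from dose-normalised extravascular versus IV AUC.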

[13] = Human hepatic clearance by single species scaling using liver blood flow; conditions: single species (SD rat) scaling of in vivo clearance and liver blood flow
[14] = cited from earlier work
[15] = in vivo pharmacokinetic studies; cited from earlier work
[16] = system: Mycobacterium tuberculosis; conditions: cited from earlier work
[17] = system: MtMetAPs (MtMetAP1a and MtMetAP1c); conditions: both MtMetAPs over human MetAPs; cited from earlier work
[18] = cited from earlier work; remark: listed apart in the source

Oc1c(Br)cc(Cl)c2cccnc12 [CLBQ14, 7-bromo-5-chloroquinolin-8-ol]
Solubility ([1]; water (pH 7)): 70 µg/mL (≈ 271 µM)
solubility at 72 h ([1]; water, pH 7, Solubility): < 70 µg/mL
Stability in aqueous media [2]: relatively stable
recovery at 4 h, 1 μM (Stability in plasma [3]): 97.6 ± 2.27%
recovery at 4 h, 1 μM (Stability in plasma [4]): 101 ± 13%
recovery at 4 h, 1 μM (Stability in plasma [5]): 105 ± 4.25%
recovery at 4 h, 1 μM (Stability in plasma [6]): 103.7 ± 0.99%
Blood-plasma (B/P) ratio (Blood-plasma partition): 0.83 and 0.83 ± 0.03
fraction unbound at 1 h, 5 μg/mL ([7]; 5 μg/mL): 0.09
fraction unbound at 1 h, 50 μg/mL ([7]; 50 μg/mL): 0.017
remaining at 1 h, 3 µM [8]: 3.7 ± 1.36%
remaining at 1 h, 3 µM [9]: 26.8 ± 2.37%
remaining at 1 h, 3 µM [10]: 17.5 ± 0.86%
remaining at 1 h, 3 µM [11]: 35.5 ± 0.33%
Contribution to metabolism of CLBQ14 (CYP1A2; rhCYP1A2): metabolized primarily; also recorded: primary contributors
CLBQ14 turnover (CYP1A2; rhCYP1A2, 1 µM, 37°C, 60 mins): greater than 50%
Contribution to metabolism of CLBQ14 (CYP2D6; rhCYP2D6): primary contributors
CLBQ14 turnover (CYP2D6; rhCYP2D6, 1 µM, 37°C, 60 mins): greater than 50%
Contribution to metabolism of CLBQ14 (CYP2C8): may also be a contributor
Tmax ([12]; po, 20 mg/kg): 30 min
Tmax ([12]; sc, 10 mg/kg): ~55 min
Human hepatic clearance (ClH, human) predicted [13]: 11.5 mL/min/kg
calculated log P ([14]; 25°C / room temperature): 3.92 ± 0.39
calculated pKa ([14]; 25°C): 2.23 ± 0.30
Administered dose excreted unchanged in urine [15]: 0.01%
Potency against aged non-growing Mtb [16]: increased potency
Potency against replicating Mtb ([16]; replicating Mtb): great potency
Selectivity for MtMetAPs over human MetAPs [17]: great selectivity

CCOCCOCCO [Transcutol HP]
NOAEL ([18]; 5% solution administered orally to rats for 90 days): 1%
LD50 ([18]; acute administration): > 5000 mg/kg
